In PubChem BioAssay:
Activity calls are given as the source filed them.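 How the source made its calls, unless noted: active means viability loss from added drug above about 55%, and viability with drug at most 40%, in both replicates (limit read from the data, passing the limit was not always enough); inconclusive means both conditions met in only one replicate; inactive means neither replicate meets both conditions.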

How the values were obtained:
[1] = molecular target: Pantothenate synthetase (Mycobacterium tuberculosis (strain ATCC 25618 / H37Rv)) (UniProt P9WIL5); experiment: Recombinant Mtb pantothenate synthetase (PanC) inhibitors, coupled enzyme, confirmatory (AID 375; call rule not given here;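 further: 0% = full reaction with vehicle and 100% = no enzyme background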); conditions: coupled enzyme assay; at 10 µM, stronger effect = higher value
[2] = reducers of endogenous Her2 protein level, primary screen, SKBR3 breast tumor cells, AlphaScreen, ATP viability (AID 461;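 active means Her2 level under about 52% in both replicate screens, with viability over 70% of control, limit read from the data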;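 on Her2 level: lower value means less Her2 protein in the cells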;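 on viability: percent of carrier control wells set as 100% viability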); conditions: 18-24 h, measured here: SKBR3 viability, ATP luminescence, at 10 µM
[3] = molecular target: Receptor tyrosine-protein kinase erbB-2 (Homo sapiens) (UniProt P04626); experiment: as above; conditions: 18-24 h, at 10 µM, stronger effect = lower value
[4] = SK-BR-3 cell growth inhibitors, pilot screen, 24 h, human (AID 572;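 active means viability at or below 10% of carrier control in both of two separate runs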;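 further: compound exposure lasted between 18 and 24 h rather than exactly 24 h; 100% = carrier-treated control wells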); conditions: SK-BR-3 viability, CellTiter-Glo luminescence, at 10 µM, stronger effect = lower value
[5] = HUVEC growth inhibition – cell-based, human, primary screen (AID 575;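 active means viability at or below 30% in both replicate assays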;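 further: 100% = median of untreated cell wells with 0.1% DMSO on each plate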); conditions: HUVEC proliferation, CellTiter-Glo luminescence, 72 h; at 10 µM; stronger effect = lower value
Procedure, shortened: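 System: primary human umbilical vein endothelial cells; Quantity: 1250 endothelial cells in each well; Buffer or medium: supplemented EBM, 2% fetal bovine serum; Doses: one dose, 10 µM final, 0.1% DMSO; Incubation: 72 h compound incubation; Technique: ATP-based CellTiter-Glo luminescent read; Evaluation: percent of median DMSO-control luminescence; Controls: vehicle and MePR control wells.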

[6] = growth inhibitors of H69AR lung tumor, primary screen, human, duplicate replicates (AID 580;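 active means viability at or under a set limit in both replicates, limit being median viability minus 3 SD, cut at about 48% in these data, passing the limit was not always enough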;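 further: 100% = mean luminescence of untreated wells and 0% = no signal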); conditions: H69AR lung tumor cells viability, ATP luminescence, 72 h; at 10 µM; stronger effect = lower value
[7] = reversal of MRP1-mediated doxorubicin resistance, pilot screen, H69AR cells, doxorubicin co-treatment (AID 601); conditions: CellTiter-Glo, 72 h, at 10 µM; for differential viability (reversal): stronger effect = higher value
[8] = 384-well plate pilot, post-Golgi transport modulator project, inhibition of yeast transport mutant growth (AID 636; in the data active means inhibition above about 31%); conditions: absorbance 615 nm, about 18 h, stronger effect = higher value
[9] = growth suppression of yeast trafficking mutant, preliminary HTS, modulators of trafficking downstream of Golgi apparatus project, 1536-format plate, OD 615 nm (AID 637; in the data active means inhibition above about 30%); conditions: yeast transport mutant growth, absorbance 615 nm, 18 h; stronger effect = higher value
[10] = H69AR cells + 2 uM doxorubicin, measured here: viability with 2 uM doxorubicin, stronger effect = lower value
[11] = H69AR cells, compound alone cytotoxicity

Sequence of Receptor tyrosine-protein kinase erbB-2 (Homo sapiens) (P04626 whole entry, looked up): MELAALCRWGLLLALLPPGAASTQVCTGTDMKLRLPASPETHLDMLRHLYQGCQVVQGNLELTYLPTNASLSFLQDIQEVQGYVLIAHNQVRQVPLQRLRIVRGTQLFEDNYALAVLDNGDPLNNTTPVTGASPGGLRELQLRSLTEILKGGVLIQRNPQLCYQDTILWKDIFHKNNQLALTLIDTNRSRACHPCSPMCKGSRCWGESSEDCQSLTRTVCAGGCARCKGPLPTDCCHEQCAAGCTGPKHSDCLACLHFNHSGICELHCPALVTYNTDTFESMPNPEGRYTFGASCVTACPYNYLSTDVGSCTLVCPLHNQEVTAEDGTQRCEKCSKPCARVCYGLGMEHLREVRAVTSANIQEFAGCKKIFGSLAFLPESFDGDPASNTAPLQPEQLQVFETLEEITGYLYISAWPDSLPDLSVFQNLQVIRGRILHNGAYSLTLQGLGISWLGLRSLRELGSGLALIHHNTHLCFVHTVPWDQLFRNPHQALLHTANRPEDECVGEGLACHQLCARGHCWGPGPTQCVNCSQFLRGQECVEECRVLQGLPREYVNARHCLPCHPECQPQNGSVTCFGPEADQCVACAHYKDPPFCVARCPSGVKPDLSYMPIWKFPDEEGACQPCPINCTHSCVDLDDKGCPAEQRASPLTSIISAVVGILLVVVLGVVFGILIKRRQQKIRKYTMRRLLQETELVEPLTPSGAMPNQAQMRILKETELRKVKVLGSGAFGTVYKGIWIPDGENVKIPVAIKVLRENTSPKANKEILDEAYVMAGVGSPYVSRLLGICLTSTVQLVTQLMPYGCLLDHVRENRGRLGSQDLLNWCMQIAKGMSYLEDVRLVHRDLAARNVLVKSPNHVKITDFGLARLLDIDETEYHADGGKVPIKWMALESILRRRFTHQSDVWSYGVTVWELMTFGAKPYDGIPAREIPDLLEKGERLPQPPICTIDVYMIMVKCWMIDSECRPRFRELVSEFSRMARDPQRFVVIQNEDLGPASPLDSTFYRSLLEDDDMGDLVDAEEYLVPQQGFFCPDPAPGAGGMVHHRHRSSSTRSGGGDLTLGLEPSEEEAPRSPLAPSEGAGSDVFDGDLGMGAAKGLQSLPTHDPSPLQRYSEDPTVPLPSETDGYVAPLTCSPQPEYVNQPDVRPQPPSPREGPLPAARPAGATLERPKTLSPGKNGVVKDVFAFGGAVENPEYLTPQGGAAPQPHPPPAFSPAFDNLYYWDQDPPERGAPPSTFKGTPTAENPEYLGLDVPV
Sequence of Pantothenate synthetase (Mycobacterium tuberculosis (strain ATCC 25618 / H37Rv)) (P9WIL5 whole entry, looked up): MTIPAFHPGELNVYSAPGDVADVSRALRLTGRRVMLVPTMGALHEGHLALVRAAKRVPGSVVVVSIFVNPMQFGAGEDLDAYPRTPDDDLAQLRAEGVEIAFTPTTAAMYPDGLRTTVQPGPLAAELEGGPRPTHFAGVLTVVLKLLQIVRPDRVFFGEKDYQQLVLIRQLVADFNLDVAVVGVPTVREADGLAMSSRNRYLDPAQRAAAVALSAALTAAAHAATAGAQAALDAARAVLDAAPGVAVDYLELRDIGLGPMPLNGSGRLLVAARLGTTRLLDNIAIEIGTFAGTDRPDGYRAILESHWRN

Question: Which inhibition [1] does the source give for O=C1C2CCCN2C(c2ccc(Cl)c(Cl)c2)N1c1ccccn1 (stereo not drawn) here?
Answer: The inhibition was 0% (inactive).

Question: What about the viability [2] of the same molecule?
Answer: The viability was 128%.

Question: What about the Her2 level [3] of the same molecule?
Answer: Its Her2 level is 102% (inactive).

Question: What about the viability [4] of the same molecule?
Answer: The viability was 128% (inactive).

Question: And the viability [5]?
Answer: The viability was 107% (inactive).

Question: What about the viability [6] of the same molecule?
Answer: Its viability is 97.4% (inactive).

Question: And the differential viability (reversal) ([7]; H69AR cells + 2 uM doxorubicin)?
Answer: Its differential viability (reversal) is 11.4% (inactive).

Question: And the viability [7, 10]?
Answer: The viability was 86%.

Question: And the viability [7, 11]?
Answer: The viability was 97.4%.

Question: And the inhibition [8]?
Answer: Its inhibition is -4.08% (inactive).

Question: And the inhibition [9]?
Answer: The inhibition was 1.77% (inactive).

Question: Which inhibition [1] does the source give for Cc1nn(Cc2ccccc2Cl)c(Cl)c1C(=O)OCC(=O)NCc1ccco1 here?
Answer: The inhibition was 0% (inactive).

Question: What about the viability [2] of the same molecule?
Answer: Its viability is 85%.

Question: What about the Her2 level [3] of the same molecule?
Answer: Its Her2 level is 76% (inactive).

Question: And the viability [4]?
Answer: Its viability is 85% (inactive).

Question: What about the viability [5] of the same molecule?
Answer: The viability was 98.6% (inactive).

Question: And the viability [6]?
Answer: Its viability is 85.6% (inactive).

Question: What about the differential viability (reversal) ([7]; H69AR cells + 2 uM doxorubicin) of the same molecule?
Answer: Its differential viability (reversal) is -6.68% (inactive).

Question: And the viability [7, 10]?
Answer: The viability was 92.3%.

Question: And the viability [7, 11]?
Answer: The viability was 85.6%.

Question: What about the inhibition [8] of the same molecule?
Answer: The inhibition was -3.2% (inactive).

Question: What about the inhibition [9] of the same molecule?
Answer: Its inhibition is -0.82% (inactive).

Question: For Cc1ccc(OCC(=O)NCCN2CCN(C(=O)COc3ccc(C)cc3)CC2)cc1, which inhibition [1] is on record?
Answer: The inhibition was 0% (inactive).

Question: What about the viability [2] of the same molecule?
Answer: Its viability is 124%.

Question: And the Her2 level [3]?
Answer: The Her2 level was 106% (inactive).

Question: And the viability [4]?
Answer: The viability was 124% (inactive).

Question: And the viability [5]?
Answer: The viability was 88.5% (inactive).

Question: What about the viability [6] of the same molecule?
Answer: The viability was 95.2% (inactive).

Question: What about the differential viability (reversal) ([7]; H69AR cells + 2 uM doxorubicin) of the same molecule?
Answer: The differential viability (reversal) was 1.29% (inactive).

Question: What about the viability [7, 10] of the same molecule?
Answer: Its viability is 93.9%.

Question: What about the viability [7, 11] of the same molecule?
Answer: The viability was 95.2%.

Question: And the inhibition [8]?
Answer: Its inhibition is -1.76% (inactive).

Question: And the inhibition [9]?
Answer: The inhibition was -5.56% (inactive).

Question: Which results are given for O=C(O)Cn1cc(C(=O)c2ccccc2)c2ccccc21?
Answer: inhibition [1]: 0% (inactive); viability [4]: 89% (inactive); viability [5]: 104% (inactive); viability [6]: 94.7% (inactive); differential viability (reversal) ([7]; H69AR cells + 2 uM doxorubicin): -1.34% (inactive); viability [7, 10]: 96%; viability [7, 11]: 94.7%; inhibition [8]: -7.07% (inactive); inhibition [9]: -0.36% (inactive)

Question: Which inhibition [1] does the source give for Clc1ccc(CSC(Cn2ccnc2)c2ccc(Cl)cc2Cl)cc1 (stereo not drawn) here?
Answer: The inhibition was 0% (inactive).

Question: What about the viability [2] of the same molecule?
Answer: Its viability is 136%.

Question: What about the Her2 level [3] of the same molecule?
Answer: Its Her2 level is 59% (inactive).

Question: What about the viability [4] of the same molecule?
Answer: Its viability is 136% (inactive).

Question: What about the differential viability (reversal) ([7]; H69AR cells + 2 uM doxorubicin) of the same molecule?
Answer: Its differential viability (reversal) is -14.6% (inactive).

Question: And the viability [7, 10]?
Answer: Its viability is 48.3%.

Question: What about the viability [7, 11] of the same molecule?
Answer: Its viability is 33.7%.

Question: Which inhibition [1] does the source give for CCCC(C)(COC(N)=O)COC(=O)NC(C)C (stereo not drawn) here?
Answer: The inhibition was 0% (inactive).

Question: And the viability [4]?
Answer: Its viability is 88% (inactive).

Question: What about the viability [5] of the same molecule?
Answer: Its viability is 86.4% (inactive).

Question: And the viability [6]?
Answer: The viability was 100% (inactive).

Question: And the differential viability (reversal) ([7]; H69AR cells + 2 uM doxorubicin)?
Answer: Its differential viability (reversal) is -3.16% (inactive).

Question: What about the viability [7, 10] of the same molecule?
Answer: The viability was 103%.

Question: What about the viability [7, 11] of the same molecule?
Answer: The viability was 100%.

Question: And the inhibition [8]?
Answer: Its inhibition is -1.69% (inactive).

Question: And the inhibition [9]?
Answer: The inhibition was 4.17% (inactive).

Question: Which inhibition [1] does the source give for CC(CCc1ccccc1)NC(C)C(O)c1ccc(O)cc1 (stereo not drawn) here?
Answer: The inhibition was 4% (inactive).

Question: What about the viability [4] of the same molecule?
Answer: Its viability is 87% (inactive).

Question: What about the viability [5] of the same molecule?
Answer: The viability was 87.5% (inactive).

Question: And the viability [6]?
Answer: The viability was 97.2% (inactive).

Question: What about the differential viability (reversal) ([7]; H69AR cells + 2 uM doxorubicin) of the same molecule?
Answer: The differential viability (reversal) was 1.7% (inactive).

Question: What about the viability [7, 10] of the same molecule?
Answer: The viability was 95.5%.

Question: And the viability [7, 11]?
Answer: Its viability is 97.2%.

Question: And the inhibition [8]?
Answer: Its inhibition is -0.26% (inactive).

Question: And the inhibition [9]?
Answer: Its inhibition is -3% (inactive).

Question: With O=c1[nH]c(=O)n(Cc2ccccc2)c(O)c1C=NCCCO as the molecule, how does the inhibition [1] read?
Answer: The inhibition was 8% (inactive).

Question: And the viability [2]?
Answer: The viability was 100%.

Question: What about the Her2 level [3] of the same molecule?
Answer: Its Her2 level is 96.5% (inactive).

Question: And the viability [4]?
Answer: Its viability is 100% (inactive).

Question: What about the viability [5] of the same molecule?
Answer: The viability was 94.1% (inactive).

Question: And the viability [6]?
Answer: The viability was 117% (inactive).

Question: And the differential viability (reversal) ([7]; H69AR cells + 2 uM doxorubicin)?
Answer: The differential viability (reversal) was 27.1% (inactive).

Question: What about the viability [7, 10] of the same molecule?
Answer: The viability was 89.9%.

Question: And the viability [7, 11]?
Answer: Its viability is 117%.

Question: And the inhibition [8]?
Answer: The inhibition was -6.13% (inactive).

Question: What about the inhibition [9] of the same molecule?
Answer: The inhibition was -0.65% (inactive).
